Data set [1] deals with CAD. The data set is described as follows: Effect on steady state activation of voltage-gated sodium channel in mouse CAD cells at 100 nM to 1 uM by whole cell patch-clamp electrophysiology. Type of data set: cell-based. In a few lines: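 CAD cells were recorded by whole-cell voltage clamp at room temperature with several compound concentrations versus 0.1% DMSO. Activation was assessed from conductance, G = I/(Vm − Vrev), versus command voltage. V1/2 and slope were taken from Boltzmann fits to individual recordings and averaged.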

The species named for data set [2] is Rattus norvegicus. The data set is described as follows: Inhibition of voltage-gated sodium channel in rat embryonic cortical neurons assessed as decrease in fraction of current available at 10 uM measured at -50 mV by whole cell patch-clamp electrophysiology. The procedure, abridged: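 Embryonic cortical neurons were treated with 10 μM compound or 0.1% DMSO, whole-cell voltage clamp at room temperature. Slow inactivation was assessed at −50 mV, with the fraction inactivated taken as 1 minus the normalized INa. Student's t-test; 5–8 cells per condition.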

Data set [3] addresses Sodium channel protein type 1 subunit alpha (Homo sapiens) (UniProt P35498). Kind of data set: Inhibition of human Nav1.1 expressed in HEK293 cells assessed as half-maximal voltage for steady state activation at 10 uM by whole cell patch-clamp electrophysiology (reference value: -24.69 +/-1.52 mV). The data set is classed as cell-based.
Data set [4] is filed under the species Rattus norvegicus. The data set is described as follows: Effect on steady state fast-inactivation of voltage-gated sodium channel in rat embryonic cortical neurons at 10 uM by whole cell patch-clamp electrophysiology. In a few lines:
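Rat embryonic day 19 cortical neurons, cultured 7–10 days, were whole-cell voltage-clamped at room temperature with 1–2 MΩ electrodes, with compound at 10 μM and 0.1% DMSO as control. Fast inactivation: 500 ms prepulses, then a test pulse. Activation: conductance G = I/(Vm − Vrev). V1/2 and k came from Boltzmann fits to individual cells, averaged (mean ± SEM), 5–7 cells per condition.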

The target of data set [5] is T1, Sodium channel protein type 5 subunit alpha (Homo sapiens, UniProt Q14524). Kind of data set: Inhibition of human Nav1.5 expressed in HEK293 cells assessed as half-maximal voltage for steady state activation at 10 uM by whole cell patch-clamp electrophysiology (reference value: -55.71 +/-3.81 mV). Type of data set: cell-based. Conditions: hek293, 10 µM.
T1 sequence (Q14524 whole entry): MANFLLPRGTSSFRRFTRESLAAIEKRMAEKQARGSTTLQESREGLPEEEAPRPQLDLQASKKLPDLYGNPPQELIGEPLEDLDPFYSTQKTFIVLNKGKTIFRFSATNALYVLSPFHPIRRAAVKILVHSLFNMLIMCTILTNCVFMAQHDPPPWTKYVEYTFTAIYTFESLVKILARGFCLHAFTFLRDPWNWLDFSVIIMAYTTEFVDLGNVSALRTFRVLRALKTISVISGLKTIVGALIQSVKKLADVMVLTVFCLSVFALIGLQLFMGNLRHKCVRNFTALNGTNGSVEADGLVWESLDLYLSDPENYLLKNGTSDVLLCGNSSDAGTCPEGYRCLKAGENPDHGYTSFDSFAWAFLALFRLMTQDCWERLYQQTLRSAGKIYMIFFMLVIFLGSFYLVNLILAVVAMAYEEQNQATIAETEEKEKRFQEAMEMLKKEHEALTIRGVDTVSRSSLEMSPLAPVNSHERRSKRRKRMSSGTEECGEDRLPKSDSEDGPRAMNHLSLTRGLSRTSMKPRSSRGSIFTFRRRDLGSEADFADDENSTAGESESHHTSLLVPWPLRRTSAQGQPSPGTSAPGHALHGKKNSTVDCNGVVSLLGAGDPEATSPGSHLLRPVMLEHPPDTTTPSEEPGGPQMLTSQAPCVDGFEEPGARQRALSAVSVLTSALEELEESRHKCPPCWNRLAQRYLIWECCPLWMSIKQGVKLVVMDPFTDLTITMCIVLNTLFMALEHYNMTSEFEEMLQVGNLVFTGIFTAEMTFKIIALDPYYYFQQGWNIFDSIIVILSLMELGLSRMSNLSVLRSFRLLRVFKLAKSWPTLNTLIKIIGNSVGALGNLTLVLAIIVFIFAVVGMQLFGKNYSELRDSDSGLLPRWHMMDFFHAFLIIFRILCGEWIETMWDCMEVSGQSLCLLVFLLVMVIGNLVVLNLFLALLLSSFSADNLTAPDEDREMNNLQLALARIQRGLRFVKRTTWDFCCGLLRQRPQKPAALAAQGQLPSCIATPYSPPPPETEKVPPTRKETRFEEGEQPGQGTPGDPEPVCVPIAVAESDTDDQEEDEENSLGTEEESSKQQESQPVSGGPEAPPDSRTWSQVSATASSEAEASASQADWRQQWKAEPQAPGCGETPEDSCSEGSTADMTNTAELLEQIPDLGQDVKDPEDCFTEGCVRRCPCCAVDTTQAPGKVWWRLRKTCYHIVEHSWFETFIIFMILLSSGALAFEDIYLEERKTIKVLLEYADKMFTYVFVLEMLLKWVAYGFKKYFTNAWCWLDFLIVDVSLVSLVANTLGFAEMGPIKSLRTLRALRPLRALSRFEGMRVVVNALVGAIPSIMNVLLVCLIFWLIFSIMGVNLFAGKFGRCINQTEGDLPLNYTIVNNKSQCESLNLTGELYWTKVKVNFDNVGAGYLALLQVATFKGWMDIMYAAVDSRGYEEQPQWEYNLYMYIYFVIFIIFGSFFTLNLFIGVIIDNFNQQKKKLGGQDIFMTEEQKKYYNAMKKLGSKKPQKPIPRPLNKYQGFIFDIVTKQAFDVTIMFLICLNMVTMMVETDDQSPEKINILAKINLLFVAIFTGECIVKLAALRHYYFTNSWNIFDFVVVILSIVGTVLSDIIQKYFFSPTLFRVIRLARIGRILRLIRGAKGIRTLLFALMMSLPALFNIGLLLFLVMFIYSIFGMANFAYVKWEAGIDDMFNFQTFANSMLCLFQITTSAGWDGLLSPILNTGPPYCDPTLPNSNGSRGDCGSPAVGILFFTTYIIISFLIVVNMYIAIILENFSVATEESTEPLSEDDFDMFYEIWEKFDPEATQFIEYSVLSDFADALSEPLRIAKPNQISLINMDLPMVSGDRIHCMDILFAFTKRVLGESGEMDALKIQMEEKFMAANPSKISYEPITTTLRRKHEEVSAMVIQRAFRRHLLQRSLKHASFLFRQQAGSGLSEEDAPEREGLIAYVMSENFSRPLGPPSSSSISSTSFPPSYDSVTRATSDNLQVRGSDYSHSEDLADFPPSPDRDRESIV
For data set [6], the target named is Sodium channel protein type 1 subunit alpha (Homo sapiens) (UniProt P35498). Kind of data set: Inhibition of human Nav1.1 expressed in HEK293 cells assessed as transition of channels to slow-inactivated state at 10 uM measured at -50 mV by whole cell patch-clamp electrophysiology. The data set is classed as cell-based. The procedure, abridged: (§1)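 HEK293 cells stably expressing hNav1.1, rNav1.3, hNav1.7 or hNav1.5 were grown in DMEM with 10% FBS. Recordings were whole-cell voltage clamp at room temperature, with 10 μM compound versus 0.1% DMSO. Slow inactivation at −50 mV was calculated as 1 minus normalized peak INa. Nav1.5 used hyperpolarized protocols. Data are from 5–6 cells.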

The target of the next data set is T2, CYP2C8 (Homo sapiens, UniProt P10632).
T2 sequence (P10632 whole entry): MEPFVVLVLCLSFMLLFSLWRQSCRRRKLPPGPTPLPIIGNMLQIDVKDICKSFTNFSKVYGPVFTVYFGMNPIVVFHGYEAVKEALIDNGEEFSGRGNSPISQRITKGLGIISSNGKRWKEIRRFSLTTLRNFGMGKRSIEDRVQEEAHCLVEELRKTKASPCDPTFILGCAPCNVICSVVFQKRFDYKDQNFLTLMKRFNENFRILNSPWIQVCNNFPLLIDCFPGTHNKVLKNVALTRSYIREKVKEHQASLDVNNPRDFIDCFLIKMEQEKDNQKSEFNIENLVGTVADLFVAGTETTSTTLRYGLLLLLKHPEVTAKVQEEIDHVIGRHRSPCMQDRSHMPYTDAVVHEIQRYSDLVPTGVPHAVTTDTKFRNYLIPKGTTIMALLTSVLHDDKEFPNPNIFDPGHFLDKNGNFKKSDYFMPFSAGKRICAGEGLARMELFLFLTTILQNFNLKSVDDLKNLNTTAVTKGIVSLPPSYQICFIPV
The data set is described as follows: Time-dependent inhibition of human CYP2C8 measured after 30 mins preincubation period. Type of data set: ADME. The procedure, abridged: (§2)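 Test compound at 10 μM against a human CYP450 panel (CYP1A2, 2B6, 2C8, 2C9, 2C19, 2D6, 3A4/5). Direct inhibition was measured, and time-dependent inhibition was measured after a 30-min preincubation.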

Data set [7] is filed under the species Rattus norvegicus. The data set is described as follows: Frequency-dependent inhibition of voltage-gated sodium channel in rat embryonic cortical neurons assessed as current amplitude at 10 uM measured at holding potential of -80 mV by whole cell patch-clamp electrophysiology. The procedure, abridged: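 E19 rat cortical neurons cultured 7–10 days were recorded by whole-cell voltage clamp at room temperature. Compound was at 10 μM versus 0.1% DMSO. A pulse train was applied, and available current was taken as peak current at pulse N divided by peak at pulse 1.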

Another data set has as its target T3, Cytochrome P450 2B6 (Homo sapiens, UniProt P20813).
T3 sequence (P20813 whole entry): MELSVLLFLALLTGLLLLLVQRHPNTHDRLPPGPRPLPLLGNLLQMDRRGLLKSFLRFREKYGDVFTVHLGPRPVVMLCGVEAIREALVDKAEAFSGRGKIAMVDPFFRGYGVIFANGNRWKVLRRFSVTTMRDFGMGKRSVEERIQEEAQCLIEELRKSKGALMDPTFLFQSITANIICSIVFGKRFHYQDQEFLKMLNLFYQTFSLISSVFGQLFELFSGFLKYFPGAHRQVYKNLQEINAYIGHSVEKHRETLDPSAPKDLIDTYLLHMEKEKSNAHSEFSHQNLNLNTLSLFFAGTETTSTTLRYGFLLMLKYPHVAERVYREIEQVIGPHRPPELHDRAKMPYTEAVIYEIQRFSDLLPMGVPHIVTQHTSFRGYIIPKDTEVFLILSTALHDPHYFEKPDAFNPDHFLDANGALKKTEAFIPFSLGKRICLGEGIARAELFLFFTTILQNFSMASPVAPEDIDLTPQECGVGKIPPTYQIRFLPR
The data set is described as follows: Inhibition of human CYP2B6 at 10 uM. The data set is classed as ADME. In a few lines:
as §2

The target of data set [8] is T1, Sodium channel protein type 5 subunit alpha. Kind of data set: Inhibition of human Nav1.5 expressed in HEK293 cells assessed as transition of channels to slow-inactivated state at 10 uM measured at -50 mV by whole cell patch-clamp electrophysiology. Type of data set: cell-based. Conditions: hek293, 10 µM. In a few lines:
as §1

The test system of data set [9] is CAD. The data set is described as follows: Inhibition of voltage-gated sodium channel in mouse CAD cells assessed as transition of channels to slow-inactivated state by whole cell patch-clamp electrophysiology. The data set is classed as cell-based. The procedure, abridged:
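CAD cells were grown in Ham's F12/DMEM with 10% FBS at 37 °C and 5% CO2, then recorded by whole-cell voltage clamp at room temperature. A concentration range of compound was tested versus 0.1% DMSO. Slow inactivation was measured at −50 and +20 mV, and IC50 was derived from concentration-response curves.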

In another data set the target is Cytochrome P450 2C9 (Homo sapiens, UniProt P11712). Kind of data set: Inhibition of human CYP2C9 at 10 uM. Type of data set: ADME. The procedure, abridged: as §2
Cytochrome P450 2C9, sequence (P11712 whole entry): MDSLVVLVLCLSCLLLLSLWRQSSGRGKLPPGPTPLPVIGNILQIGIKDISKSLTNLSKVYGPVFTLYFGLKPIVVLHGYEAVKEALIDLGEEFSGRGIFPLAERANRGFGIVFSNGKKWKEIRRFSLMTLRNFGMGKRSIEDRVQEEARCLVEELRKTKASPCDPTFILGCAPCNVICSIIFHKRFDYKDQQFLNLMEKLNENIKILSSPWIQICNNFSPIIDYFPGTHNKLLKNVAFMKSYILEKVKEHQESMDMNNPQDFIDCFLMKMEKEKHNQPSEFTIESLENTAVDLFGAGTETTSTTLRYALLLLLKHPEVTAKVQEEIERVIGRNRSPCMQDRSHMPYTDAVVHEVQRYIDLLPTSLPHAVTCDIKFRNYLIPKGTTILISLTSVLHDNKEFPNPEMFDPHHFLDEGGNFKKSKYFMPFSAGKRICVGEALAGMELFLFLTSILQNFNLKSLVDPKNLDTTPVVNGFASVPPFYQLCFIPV
The nature of data set [10]: Ratio of drug level in brain to plasma in Sprague-Dawley rat at 5 mg/kg, iv and 20 mg/kg, po measured after 6 hrs. The data set is classed as ADME, organism-based. Conditions: read-out: BPR. The procedure, abridged: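 Pharmacokinetics in Sprague-Dawley rats given a single iv dose of 5 mg/kg or an oral dose of 20 mg/kg.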
The target in data set [11] is Sodium channel protein type 3 subunit alpha (Rattus norvegicus) (UniProt P08104). The data set is described as follows: Inhibition of rat Nav1.3 expressed in HEK293 cells assessed as transition of channels to slow-inactivated state at 10 uM measured at -50 mV by whole cell patch-clamp electrophysiology. Type of data set: cell-based. The procedure, abridged:
as §1

Active and inactive are the calls of the source. The rule behind the calls is not given here.

Sodium channel protein type 3 subunit alpha (Rattus norvegicus), sequence (P08104 whole entry): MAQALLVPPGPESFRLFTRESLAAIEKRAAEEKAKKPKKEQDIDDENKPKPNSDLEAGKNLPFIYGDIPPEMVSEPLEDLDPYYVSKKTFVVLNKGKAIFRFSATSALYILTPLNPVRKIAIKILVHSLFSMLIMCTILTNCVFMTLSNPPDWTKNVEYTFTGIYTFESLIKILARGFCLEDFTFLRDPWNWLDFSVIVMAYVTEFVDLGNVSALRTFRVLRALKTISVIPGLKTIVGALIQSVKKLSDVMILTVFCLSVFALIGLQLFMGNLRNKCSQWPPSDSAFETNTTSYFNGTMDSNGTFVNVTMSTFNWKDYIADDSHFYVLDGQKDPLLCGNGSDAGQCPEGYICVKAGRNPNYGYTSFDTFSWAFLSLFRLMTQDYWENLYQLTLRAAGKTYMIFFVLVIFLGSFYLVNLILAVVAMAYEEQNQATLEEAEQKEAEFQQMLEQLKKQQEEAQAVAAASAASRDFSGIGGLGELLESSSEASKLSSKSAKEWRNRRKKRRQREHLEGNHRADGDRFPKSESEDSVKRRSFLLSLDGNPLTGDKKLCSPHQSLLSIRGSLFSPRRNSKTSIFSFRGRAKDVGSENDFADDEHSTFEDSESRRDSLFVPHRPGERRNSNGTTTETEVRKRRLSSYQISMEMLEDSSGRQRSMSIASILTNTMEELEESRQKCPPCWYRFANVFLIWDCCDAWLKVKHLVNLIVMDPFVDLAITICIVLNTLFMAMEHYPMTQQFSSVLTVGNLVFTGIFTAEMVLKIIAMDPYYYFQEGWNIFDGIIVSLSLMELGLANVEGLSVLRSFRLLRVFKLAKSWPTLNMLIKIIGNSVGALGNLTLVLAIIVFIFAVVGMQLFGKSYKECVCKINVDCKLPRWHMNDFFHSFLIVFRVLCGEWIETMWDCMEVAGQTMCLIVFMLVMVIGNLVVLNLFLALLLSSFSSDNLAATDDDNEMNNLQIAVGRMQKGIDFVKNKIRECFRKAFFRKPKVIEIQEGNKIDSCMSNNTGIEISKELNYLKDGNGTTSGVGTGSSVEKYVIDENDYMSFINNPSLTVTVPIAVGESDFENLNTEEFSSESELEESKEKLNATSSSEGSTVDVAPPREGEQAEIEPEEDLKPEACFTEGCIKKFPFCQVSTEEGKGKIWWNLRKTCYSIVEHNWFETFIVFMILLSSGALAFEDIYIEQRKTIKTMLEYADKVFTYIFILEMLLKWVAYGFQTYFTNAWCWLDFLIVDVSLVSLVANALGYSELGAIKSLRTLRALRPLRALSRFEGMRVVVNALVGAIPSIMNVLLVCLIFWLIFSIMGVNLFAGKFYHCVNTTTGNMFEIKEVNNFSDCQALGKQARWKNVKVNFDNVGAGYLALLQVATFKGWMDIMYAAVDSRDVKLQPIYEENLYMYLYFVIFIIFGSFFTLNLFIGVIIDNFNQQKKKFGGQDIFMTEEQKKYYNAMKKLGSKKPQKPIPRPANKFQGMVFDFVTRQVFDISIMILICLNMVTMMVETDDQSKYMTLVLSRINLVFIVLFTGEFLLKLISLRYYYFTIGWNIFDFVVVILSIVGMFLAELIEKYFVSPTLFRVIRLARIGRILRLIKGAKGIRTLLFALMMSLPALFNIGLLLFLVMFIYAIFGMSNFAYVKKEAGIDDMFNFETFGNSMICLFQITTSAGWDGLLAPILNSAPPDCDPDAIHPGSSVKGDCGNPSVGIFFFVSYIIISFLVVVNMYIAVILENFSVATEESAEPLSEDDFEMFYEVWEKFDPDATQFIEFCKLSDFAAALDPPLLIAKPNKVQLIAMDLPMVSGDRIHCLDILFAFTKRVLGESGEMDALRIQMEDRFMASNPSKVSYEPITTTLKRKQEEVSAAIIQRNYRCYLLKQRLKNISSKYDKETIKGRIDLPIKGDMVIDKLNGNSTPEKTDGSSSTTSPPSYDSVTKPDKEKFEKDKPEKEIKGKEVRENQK

In the case of `COC[C@@H](NC(C)=O)C(=O)NCc1ccc(Oc2cccc(OC(F)(F)F)c2)cc1`, the result in the data set on CAD [1] and in the data set listed under Rattus norvegicus [4] was inactive. Moreover, the inhibition entry (in the data set filed under Rattus norvegicus [2]; in data set [6]; in data set [11]) was “Active” in each case. Besides, the V1/2 in [3] is -24.4 mV; in data set [5] it was -48.99 mV. The compound also showed an inhibition at 0.5 h against CYP2C8 of 16%. Besides, in the data set listed under Rattus norvegicus [7], the inhibition result was “inactive”. The “inhibition (INH)” value on Cytochrome P450 2B6 is on record as “Not Active”; in [8], “Active”; against Cytochrome P450 2C9, “Not Active”. Besides, the inhibition result with CAD [9] is “Dose-dependent effect”. In addition, in data set [10], the Kp at 6 h came to 1.2.

(Values after ChEMBL document CHEMBL3588826, “Chimeric derivatives of functionalized amino acids and α-aminoamides: compounds with anticonvulsant activity in seizure models and inhibitory actions on central, peripheral, and cardiac isoforms of voltage-gated sodium channels” (Bioorg Med Chem, 2015).)
